From BindingDB's records for doi:10.1021/acs.jmedchem.5b00085 (The Hong Kong Polytechnic University, 2015)

Assays:
[1] = Modulation of P-gp (unknown origin) transfected in human MDA435/LCC6MDR cells assessed as reversible of paclitaxel resistance measured as IC50 for paclitaxel at 1 uM after 5 days by CellTiter 96 Aqueous assay
[2] = Modulation of P-gp (unknown origin) transfected in human MDA435/LCC6MDR cells assessed as reversing paclitaxel resistance measured as cell survival after 5 days by MTS assay
[3] = Modulation of P-gp (unknown origin) transfected in human MDA435/LCC6MDR cells assessed as reversing doxorubicin resistance measured as cell survival after 5 days by MTS assay
[4] = Modulation of P-gp (unknown origin) transfected in human MDA435/LCC6MDR cells assessed as reversing vincristine resistance measured as cell survival after 5 days by MTS assay
[5] = Modulation of P-gp (unknown origin) transfected in human MDA435/LCC6MDR cells assessed as reversing vinblastine resistance measured as cell survival after 5 days by MTS assay
[6] = Modulation of MRP1 (unknown origin) transfected in human 2008/MRP1 cells assessed as potentiation of doxorubicin-induced cytotoxicity measured as doxorubicin IC50 at 1 uM after 5 days by MTS assay
[7] = Modulation of BCRP (unknown origin) transfected in human HEK293/R2 cells assessed as potentiation of topotecan-induced cytotoxicity measured as topotecan IC50 at 1 uM after 5 days by MTS assay
[8] = molecular target: ATP-dependent translocase ABCB1 (Homo sapiens, UniProt P08183); test: Modulation of P-gp (unknown origin) transfected in human MDA435/LCC6MDR cells assessed as reversible of paclitaxel resistance measured as IC50 for paclitaxel at 10 uM after 5 days by CellTiter 96 Aqueous assay
Chain of ATP-dependent translocase ABCB1 (P08183 whole entry): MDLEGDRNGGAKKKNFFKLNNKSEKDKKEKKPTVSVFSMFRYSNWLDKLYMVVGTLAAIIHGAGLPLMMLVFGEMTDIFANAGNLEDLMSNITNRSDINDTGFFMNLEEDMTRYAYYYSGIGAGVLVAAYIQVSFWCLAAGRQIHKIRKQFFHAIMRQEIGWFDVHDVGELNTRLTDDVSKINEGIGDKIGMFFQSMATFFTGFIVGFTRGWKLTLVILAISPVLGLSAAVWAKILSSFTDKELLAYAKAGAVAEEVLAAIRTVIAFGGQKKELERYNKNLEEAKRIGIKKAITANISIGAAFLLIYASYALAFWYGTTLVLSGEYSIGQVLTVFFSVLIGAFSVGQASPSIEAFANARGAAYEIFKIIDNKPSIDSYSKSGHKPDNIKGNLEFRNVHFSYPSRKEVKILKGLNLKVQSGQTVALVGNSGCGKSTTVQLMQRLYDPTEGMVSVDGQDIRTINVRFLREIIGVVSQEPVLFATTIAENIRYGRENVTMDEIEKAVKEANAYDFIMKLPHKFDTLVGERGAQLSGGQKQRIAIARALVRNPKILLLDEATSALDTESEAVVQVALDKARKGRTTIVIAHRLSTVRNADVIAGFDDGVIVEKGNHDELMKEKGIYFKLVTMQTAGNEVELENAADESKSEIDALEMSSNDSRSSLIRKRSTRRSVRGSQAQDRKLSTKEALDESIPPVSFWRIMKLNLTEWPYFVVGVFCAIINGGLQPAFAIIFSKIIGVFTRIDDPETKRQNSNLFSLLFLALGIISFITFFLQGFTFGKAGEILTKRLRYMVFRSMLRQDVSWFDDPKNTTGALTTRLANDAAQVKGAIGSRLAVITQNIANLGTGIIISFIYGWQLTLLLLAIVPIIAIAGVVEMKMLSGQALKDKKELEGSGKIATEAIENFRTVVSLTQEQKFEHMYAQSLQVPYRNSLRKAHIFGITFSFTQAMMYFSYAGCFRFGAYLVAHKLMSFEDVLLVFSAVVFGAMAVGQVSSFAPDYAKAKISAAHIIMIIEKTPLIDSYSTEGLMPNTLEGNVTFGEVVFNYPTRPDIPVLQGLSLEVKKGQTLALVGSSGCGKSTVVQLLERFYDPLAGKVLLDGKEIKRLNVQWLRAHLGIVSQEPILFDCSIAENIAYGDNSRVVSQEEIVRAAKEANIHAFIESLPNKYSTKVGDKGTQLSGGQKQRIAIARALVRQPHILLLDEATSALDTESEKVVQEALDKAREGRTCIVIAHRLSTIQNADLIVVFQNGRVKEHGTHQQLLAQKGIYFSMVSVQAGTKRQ
Method in brief: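 They were held 5 days at 37 °C and viability read by CellTiter 96 AQueous (MTS). […] RF = IC50 of PTX without modulator / IC50 with modulator.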

COc1ccc(CCC(=O)O[C@@H]2Cc3c(OC)cc(OC)cc3O[C@@H]2c2cc(OC)c(OC)c(OC)c2)cc1
IC50 [1]: 40 nM

COc1ccc(C(=O)O[C@@H]2Cc3c(OC)cc(OC)cc3O[C@@H]2c2cc(OC)c(OC)c(OC)c2)cc1
IC50 [1]: 148 nM

COc1cc(OC)c2c(c1)O[C@H](c1cc(OC)c(OC)c(OC)c1)[C@@H](OC(=O)c1ccc(F)c(NC(=O)/C=C/c3ccc(OC)c(OC)c3)c1)C2
IC50 [1]: 6.6 nM
EC50 [2]: 280 nM

COc1cc(OC)c2c(c1)O[C@H](c1cc(OC)c(OC)c(OC)c1)[C@H](OC(=O)CCc1cc(OC)c(OC)c(OC)c1)C2
IC50 [1]: 18 nM

COc1cccc(C(=O)O[C@@H]2Cc3c(OC)cc(OC)cc3O[C@@H]2c2cc(OC)c(OC)c(OC)c2)c1
IC50 [1]: 45 nM

COc1cc(OC)c2c(c1)O[C@H](c1cc(OC)c(OC)c(OC)c1)[C@H](OC(=O)/C=C/c1ccc(OC)c(OC)c1)C2
IC50 [1]: 8.7 nM
EC50 [3]: 160 nM
EC50 [4]: 167 nM
EC50 [5]: 123 nM
EC50 [2]: 157 nM

COc1cc(OC)c2c(c1)O[C@H](c1cc(OC)c(OC)c(OC)c1)[C@@H](OC(=O)c1cc(OC)c(OC)c(OC)c1)C2=O
IC50 [1]: 44 nM

COc1cc(OC)c2c(c1)O[C@H](c1cc(OC)c(OC)c(OC)c1)[C@H](OC(=O)c1ccc(F)c(N(C)C)c1)C2
IC50 [1]: 36 nM

COc1cc(OC)c2c(c1)O[C@H](c1cc(OC)c(OC)c(OC)c1)[C@@H](OC(=O)c1ccc(F)c(NC(=O)c3cc(OC)c(OC)c(OC)c3)c1)C2
IC50 [6]: 141 nM
IC50 [7]: 38 nM
EC50 [3]: 107 nM
EC50 [4]: 102 nM
EC50 [5]: 108 nM
EC50 [2]: 140 nM

COc1cc(OC)c2c(c1)O[C@H](c1cc(OC)c(OC)c(OC)c1)[C@H](OC(=O)CCc1ccc(OC)c(OC)c1)C2
IC50 [1]: 19 nM

COc1cc(OC)c2c(c1)O[C@H](c1cc(OC)c(OC)c(OC)c1)[C@H](OC(=O)c1ccc(F)c(NC(=O)c3ccc(F)c(NC(=O)c4ccc(OC)c(OC)c4)c3)c1)C2
IC50 [1]: 14 nM

COc1ccc(C(=O)O[C@H]2C(=O)c3c(OC)cc(OC)cc3O[C@@H]2c2cc(OC)c(OC)c(OC)c2)cc1
IC50 [1]: 48 nM

COc1ccc(/C=C/C(=O)O[C@H]2Cc3c(OC)cc(OC)cc3O[C@@H]2c2cc(OC)c(OC)c(OC)c2)cc1
IC50 [1]: 19 nM

CC(=O)Oc1cc(OC(C)=O)c2c(c1)O[C@H](c1cc(OC(C)=O)c(OC(C)=O)c(OC(C)=O)c1)[C@H](OC(=O)c1cc(OC(C)=O)c(OC(C)=O)c(OC(C)=O)c1)C2
IC50 [1]: 176 nM

CCOc1cc(C(=O)O[C@@H]2Cc3c(OC)cc(OC)cc3O[C@@H]2c2cc(OC)c(OC)c(OC)c2)cc(OCC)c1OCC
IC50 [1]: 113 nM

COc1cc(OC)c2c(c1)O[C@H](c1cc(OC)c(OC)c(OC)c1)[C@@H](OC(=O)c1ccc(F)c(NC(=O)c3cc(OC)c(OC)c(OC)c3)c1)C2=O
IC50 [1]: 37 nM

COc1cc(OC)c2c(c1)O[C@H](c1cc(OC)c(OC)c(OC)c1)[C@@H](OC(C)=O)C2=O
IC50 [1]: 107 nM

COc1cc(OC)c2c(c1)O[C@H](c1cc(OC)c(OC)c(OC)c1)[C@H](OC(=O)Cc1ccc(OC)c(OC)c1)C2
IC50 [1]: 32 nM

COc1cc(OC)c2c(c1)O[C@H](c1cc(OC)c(OC)c(OC)c1)[C@@H](OC(=O)c1ccc(F)c(NC(=O)c3ccc(OC)c(OC)c3)c1)C2=O
IC50 [1]: 9.4 nM

COc1cc(OC)c2c(c1)O[C@H](c1cc(OC)c(OC)c(OC)c1)[C@H](OC(=O)/C=C/c1cc(OC)c(OC)c(OC)c1)C2
IC50 [6]: 322 nM
IC50 [7]: 357 nM

COc1cc(OC)c2c(c1)O[C@H](c1cc(OC)c(OC)c(OC)c1)[C@@H](OC(=O)c1ccc(OC)c(OC)c1)C2=O
IC50 [1]: 37 nM

COc1cc(OC)c2c(c1)O[C@H](c1cc(OC)c(OC)c(OC)c1)[C@H](OC(=O)c1ccc(F)c(NC(=O)/C=C/c3cc(OC)c(OC)c(OC)c3)c1)C2
IC50 [1]: 6.2 nM

COc1cc(OC)c2c(c1)O[C@H](c1cc(OC)c(OC)c(OC)c1)[C@H](OC(=O)c1ccc(F)c(NC(C)=O)c1)C2
IC50 [1]: 15 nM

C=CCOc1cc(C(=O)O[C@@H]2Cc3c(OC)cc(OC)cc3O[C@@H]2c2cc(OC)c(OC)c(OC)c2)cc(OCC=C)c1OCC=C
IC50 [1]: 12 nM

COc1cc(OC)c2c(c1)O[C@H](c1cc(OC)c(OC)c(OC)c1)[C@H](OC(=O)c1ccc(F)cc1)C2
IC50 [1]: 53 nM

COc1ccc(/C=C/C(=O)O[C@@H]2Cc3c(OC)cc(OC)cc3O[C@@H]2c2cc(OC)c(OC)c(OC)c2)cc1
IC50 [1]: 22 nM

C=CCOc1cc(C(=O)O[C@H]2C(=O)c3c(OC)cc(OC)cc3O[C@@H]2c2cc(OC)c(OC)c(OC)c2)cc(OCC=C)c1OCC=C
IC50 [1]: 32 nM

COc1ccc(C(=O)O[C@H]2Cc3c(OC)cc(OC)cc3O[C@@H]2c2cc(OC)c(OC)c(OC)c2)cc1
IC50 [1]: 67 nM

COc1ccc(CC(=O)O[C@@H]2Cc3c(OC)cc(OC)cc3O[C@@H]2c2cc(OC)c(OC)c(OC)c2)cc1
IC50 [1]: 34 nM

COc1cc(OC)c2c(c1)O[C@H](c1cc(OC)c(OC)c(OC)c1)[C@H](OC(=O)c1ccc(F)c(NC(=O)c3ccc(OC)c(OC)c3)c1)C2
IC50 [6]: 434 nM
IC50 [1]: 3 nM
IC50 [7]: 176 nM
EC50 [3]: 139 nM
EC50 [4]: 181 nM
EC50 [5]: 193 nM
EC50 [2]: 159 nM

COc1cc(OC)c2c(c1)O[C@H](c1cc(OC)c(OC)c(OC)c1)[C@H](OC(=O)c1ccc(OC)c(OC)c1)C2
IC50 [1]: 20 nM

COc1cc(OC)c2c(c1)O[C@H](c1cc(OC)c(OC)c(OC)c1)[C@@H](OC(=O)c1ccc(F)c(NC(=O)/C=C/c3cc(OC)c(OC)c(OC)c3)c1)C2=O
IC50 [1]: 28 nM

COc1ccc(/C=C/C(=O)O[C@H]2C(=O)c3c(OC)cc(OC)cc3O[C@@H]2c2cc(OC)c(OC)c(OC)c2)cc1
IC50 [1]: 41 nM

COc1cc(OC)c2c(c1)O[C@H](c1cc(OC)c(OC)c(OC)c1)[C@@H](OC(=O)c1ccc(OC)c(OC)c1)C2
IC50 [1]: 12 nM

COc1cc(OC)c2c(c1)O[C@H](c1cc(OC)c(OC)c(OC)c1)[C@@H](O)C2
IC50 [1]: 136 nM

COc1cc(OC)c2c(c1)O[C@H](c1cc(OC)c(OC)c(OC)c1)[C@H](OC(=O)c1cccc(F)c1)C2
IC50 [1]: 97 nM

COc1cc(OC)c2c(c1)O[C@H](c1cc(OC)c(OC)c(OC)c1)[C@@H](OC(=O)c1ccc(F)c(NC(=O)/C=C/c3cc(OC)c(OC)c(OC)c3)c1)C2
EC50 [2]: 225 nM

COc1cc(OC)c2c(c1)O[C@H](c1cc(OC)c(OC)c(OC)c1)[C@@H](OC(=O)c1ccc(F)c(NC(=O)c3ccc(OC)c(OC)c3)c1)C2
IC50 [6]: 142 nM
IC50 [7]: 45 nM
EC50 [3]: 208 nM
EC50 [4]: 147 nM
EC50 [5]: 173 nM
EC50 [2]: 171 nM

COc1cc(OC)c2c(c1)O[C@H](c1cc(OC)c(OC)c(OC)c1)[C@H](OC(=O)c1ccc(F)c(NC(=O)c3cc(OC)c(OC)c(OC)c3)c1)C2
IC50 [6]: 418 nM
IC50 [1]: 3.3 nM
IC50 [7]: 207 nM
EC50 [2]: 214 nM

COc1cc(OC)c2c(c1)O[C@H](c1cc(OC)c(OC)c(OC)c1)[C@H](OC(=O)c1ccc(F)c(NC(=O)c3ccc(F)c(NC(=O)c4cc(OC)c(OC)c(OC)c4)c3)c1)C2
IC50 [1]: 13 nM

O=C(O[C@@H]1Cc2c(O)cc(O)cc2O[C@@H]1c1cc(O)c(O)c(O)c1)c1cc(O)c(O)c(O)c1 [(-)-Epigallocatechin-3-o-gallate]
IC50 [1]: 124 nM
IC50 [8]: 123 nM
